What all share (assay type): functional
The subject of one assay is Bacillus subtilis. Put plainly: Antimicrobial activity against Bacillus subtilis assessed as reduction in bacterial growth incubated for 48 hrs by microbroth dilution method. A digest of the protocol:
(§1)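 Panel assay run per a previously reported protocol. Amphotericin B, micafungin, hygromycin B and kanamycin served as control agents across the organism panel.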
For orientation: Broth dilution looks for growth in wells or tubes with falling amounts of substance.

For assay [1], the system named is Trichophyton mentagrophytes. Put plainly: Antimicrobial activity against Trichophyton mentagrophytes IFM62679 assessed as reduction in […] growth incubated for 48 hrs by microbroth dilution method. The conditions noted are these: IFM62679, 48 h. A digest of the protocol:
as §1

For a further assay, the system named is Aspergillus niger. Nature of the assay: Antimicrobial activity against Aspergillus niger IFM62678 assessed as reduction in […] growth incubated for 48 hrs by microbroth dilution method. The conditions noted are these: IFM62678, 48 h. The procedure, abridged:
as §1

A further assay relates to Escherichia coli. Nature of the assay: Antimicrobial activity against Escherichia coli assessed as reduction in bacterial growth incubated for 48 hrs by microbroth dilution method. The procedure, abridged: as §1
For a further assay, the system named is Micrococcus luteus. Nature of the assay: Antimicrobial activity against Micrococcus luteus assessed as reduction in bacterial growth incubated for 48 hrs by microbroth dilution method. The procedure, abridged: as §1
Another assay has as its system Staphylococcus aureus. Nature of the assay: Antimicrobial activity against Staphylococcus aureus assessed as reduction in bacterial growth incubated for 48 hrs by microbroth dilution method. The procedure, abridged: as §1
A further assay concerns Candida albicans. Put plainly: Antimicrobial activity against Candida albicans IFM62680 assessed as reduction in […] growth incubated for 48 hrs by microbroth dilution method. The conditions noted are these: IFM62680, 48 h.

≈ marks a conversion by molar mass, not a printed value. Numbered stars: 1 amine (or outer) side, 2 acyl side, 3 side chain; on linkers, the order of the positions; unused ones are H or OH. Bridge positions count the residues as written; N and C are the ends. Square brackets hold non-standard residues; d marks the D form. Peptide text beside a SMILES is read from it. * marks the point of attachment. hTyr(3S-OH,4S-OH,3'-OSO3H) = N[C@H](C(=O)O)[C@H](O)[C@@H](O)c1ccc(O)c(OS(=O)(=O)O)c1; Orn(4R-OH,5R-OH) = O=C([C@H](C[C@@H](O)[C@@H](O)N[*:3])N[*:1])[*:2]; Pro(3S-OH,4S-Me) = C[C@H]1CN[C@H](C(=O)O)[C@H]1O; X1 = CCCCCOc1ccc(-c2cc(-c3ccc(C(=O)*)cc3)no2)cc1; Gln(3R-OH) = NC(=O)C[C@@H](O)[C@H](N)C(=O)O; Hyp = O=C(O)[C@@H]1C[C@@H](O)CN1

For the compound `CC(C)=CC[C@@H]1C[C@@]2(CC=C(C)C)C(=O)C3(CC=C(C)C)C[C@]1(C)[C@]2(O)/C(=C(/O)c1ccccc1)C3=O`, the MIC (in general, the least concentration at which growth counts as inhibited) in the assay on Bacillus subtilis is 16 µg/mL (≈ 31.8 µM); in the assay with Escherichia coli, 8 µg/mL (≈ 15.9 µM); with Micrococcus luteus, 32 µg/mL (≈ 63.7 µM); in the assay on Staphylococcus aureus, 16 µg/mL (≈ 31.8 µM). Moreover, the IC50 (commonly the concentration at which inhibition is half-maximal) in assay [1] was determined as 8 µg/mL (≈ 15.9 µM); in the assay on Aspergillus niger, 16 µg/mL (≈ 31.8 µM); in the assay with Candida albicans, 32 µg/mL (≈ 63.7 µM).
In the case of `CN[C@H]1C[C@@H](N)[C@H](O)[C@@H](O[C@@H]2O[C@H](CO)[C@H](O)[C@H]3O[C@@]4(O[C@H]23)O[C@H]([C@H](N)CO)[C@H](O)[C@H](O)[C@H]4O)[C@@H]1O`, the MIC with Bacillus subtilis stood at 2 µg/mL (≈ 3.79 µM); in the assay on Escherichia coli, 2 µg/mL (≈ 3.79 µM); in the assay on Micrococcus luteus, 1 µg/mL (≈ 1.9 µM); in the assay with Staphylococcus aureus it was 0.5 µg/mL (≈ 0.948 µM). In addition, the IC50 in assay [1] was 1 µg/mL (≈ 1.9 µM); in the assay on Aspergillus niger, 1 µg/mL (≈ 1.9 µM); with Candida albicans it was 3.9 µg/mL (≈ 7.39 µM).
On to `CCCCCOc1ccc(-c2cc(-c3ccc(C(=O)N[C@H]4C[C@@H](O)[C@@H](O)NC(=O)[C@@H]5[C@@H](O)[C@@H](C)CN5C(=O)[C@H]([C@H](O)CC(N)=O)NC(=O)[C@H]([C@H](O)[C@@H](O)c5ccc(O)c(OS(=O)(=O)O)c5)NC(=O)[C@@H]5C[C@@H](O)CN5C(=O)[C@H]([C@@H](C)O)NC4=O)cc3)no2)cc1` [MICAFUNGIN] (X1-[Orn(4R-OH,5R-OH)]T[Hyp][hTyr(3S-OH,4S-OH,3'-OSO3H)][Gln(3R-OH)][Pro(3S-OH,4S-Me)]; lactam 1-C), for which the MIC with Bacillus subtilis was 0.5 µg/mL (≈ 0.394 µM); with Escherichia coli, over 62.5 µg/mL; with Micrococcus luteus it was 7.8 µg/mL (≈ 6.14 µM); in the assay with Staphylococcus aureus it was 0.5 µg/mL (≈ 0.394 µM). Moreover, the IC50 (in assay [1]; with Aspergillus niger; with Candida albicans) was under 0.1 µg/mL each time.
Regarding `CC(C)=CC[C@]12C[C@H]3C[C@@H](C(C)(C)OO)OO[C@]3(C)C[C@](CC=C(C)C)(C1=O)C(O)=C(C(=O)c1ccccc1)C2=O`, the IC50 in the assay with Candida albicans came to 8 µg/mL (≈ 14.1 µM).
For `C[C@@H]1[C@H](O)[C@@H](C)/C=C/C=C/C=C/C=C/C=C/C=C/C=C/[C@H](O[C@@H]2O[C@H](C)[C@@H](O)[C@H](N)[C@@H]2O)C[C@@H]2O[C@](O)(C[C@@H](O)C[C@@H](O)[C@H](O)CC[C@@H](O)C[C@@H](O)CC(=O)O[C@H]1C)C[C@H](O)[C@H]2C(=O)O` [AMPHOTERICIN B], the MIC in the assay on Bacillus subtilis, with Escherichia coli, with Micrococcus luteus and in the assay with Staphylococcus aureus was over 31.2 µg/mL each time. Also, the IC50 in assay [1] was found to be 3.9 µg/mL (≈ 4.22 µM); with Aspergillus niger, 1.8 µg/mL (≈ 1.95 µM); with Candida albicans, 1 µg/mL (≈ 1.08 µM).
Regarding `NC[C@H]1O[C@H](O[C@H]2[C@H](O)[C@@H](O[C@H]3O[C@H](CO)[C@@H](O)[C@H](N)[C@H]3O)[C@H](N)C[C@@H]2N)[C@H](O)[C@@H](O)[C@@H]1O` [KANAMYCIN], the MIC in the assay on Bacillus subtilis was under 0.1 µg/mL; with Escherichia coli, under 0.1 µg/mL; with Micrococcus luteus, 1 µg/mL (≈ 2.06 µM); in the assay on Staphylococcus aureus, under 0.1 µg/mL. For the same compound, the IC50 in assay [1] is 7.8 µg/mL (≈ 16.1 µM); in the assay on Aspergillus niger, 31.3 µg/mL (≈ 64.6 µM); in the assay on Candida albicans, over 62.5 µg/mL.

These data come from ChEMBL document CHEMBL3421626, “Prenylated benzophenones from Triadenum japonicum” (2015).
